Experimental findings from ChEMBL document CHEMBL1122590, “Dibenz[b,e]oxepinalkanoic acids as nonsteroidal antiinflammatory agents. 4. Synthesis and evaluation of 4-(4,10-dihydro-10-oxothieno[3,2-c] [1]benzoxepin-8-yl)butanol and -butyric acid and related derivatives” (1984) are described below.

Experiment [1] deals with Rattus norvegicus. Description: Ability to inhibit Carrageenan-induced paw edema in rat administered per orally. It counts as functional. As to conditions: for ED50: po. The procedure, abridged:
(§1)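 Male Wistar rats, 130-200 g, groups of 7-10, fasted overnight with water available. Oral dosing in 10 mL/kg of aqueous Tween 80 suspension (oils in emulphor/alcohol/water 1:1:8) at 1, 2 and/or 4 h before subplantar injection of 0.1 mL of 1% carrageenan into left hind paw. Paw volume by mercury displacement at 0 and 3 h; % edema inhibition vs vehicle; ED50 by linear regression from at least three doses.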

In experiment [2] the test system is Mus musculus. Description: Ability to inhibit phenylquinone induced writhing in mouse at dose 25 mg/Kg administered per orally. As to conditions: po.
In experiment [3] the test system is Mus musculus. Put plainly: Ability to inhibit phenylquinone induced writhing in mouse administered per orally. As to conditions: po. (In general: An intraperitoneal irritant provokes the stretching counted in writhing tests.)
Experiment [4] has as its system Rattus norvegicus. Description: Ability to inhibit Carrageenan-induced paw edema in rat at dose 20 mg/Kg administered per orally. As to conditions: po. It is filed as functional. The essentials: as §1
(In general: In the carrageenan paw model, swelling and tenderness develop within hours.)

Experiment [5] concerns Rattus norvegicus. Put plainly: Ability to inhibit Carrageenan-induced paw edema in rat at a dose of 20 mg/kg administered per orally. It counts as functional. The settings on record: route oral. The procedure, abridged: as §1
The test system of experiment [6] is Rattus norvegicus. Put plainly: Ability to inhibit gastric irritation in rat administered per orally. It counts as functional. The settings on record: Stomach, po. The essentials: (§2)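 Groups of 10 male Wistar rats, 150-175 g, fasted 48 h with water available, dosed orally (10 mL/kg vehicle as Tween 80 suspension or emulphor/alcohol/water). Time course: sacrifice at 3, 5 and 7 h. Stomachs and intestines examined; any erosion, ulcer or perforation scored ulcerogenic. Four doses at peak time; ED50 = dose giving irritation in 50% of animals, by linear regression.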

The subject of experiment [7] is Mus musculus. Description: Ability to inhibit phenylquinone induced writhing in mouse administered perorally. As to conditions: po.
In experiment [8] the test system is Rattus norvegicus. Put plainly: Ability to inhibit Carrageenan-induced paw edema in rat administered perorally. It counts as functional. As to conditions: po. The procedure, abridged: as §1
Experiment [9] concerns Mus musculus. Put plainly: Ability to inhibit phenylquinone induced writhing, in mouse at dose 25 mg/Kg administered per orally. As to conditions: po.
Experiment [10] relates to Rattus norvegicus. Description: Ability to inhibit gastric irritation in rat at dose 400 mg/Kg administered per orally. It is filed as functional. As to conditions: Stomach, po. The procedure, abridged:
as §2

Experiment [11] has as its system Rattus norvegicus. Put plainly: Ability to inhibit gastric irritation in rat administered perorally. It counts as functional. As to conditions: Stomach, po. The procedure, abridged: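 Male Wistar rats, 150-175 g, groups of 10, fasted 48 h (water ad libitum), dosed orally (10 mL/kg) as aqueous Tween 80 suspension or emulphor/alcohol/water (1:1:8) for oils; controls got vehicle. Time response: sacrificed at 3, 5 and 7 h. Dose-response at peak time with four doses. Stomach and intestine lesions (erosion, ulcer, perforation) scored. ED50 is the dose irritating 50% of rats, by linear regression; otherwise % at stated dose.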

On to `O=C(O)CCCc1ccc2c(c1)C(=O)c1sccc1CO2`, for which the Inhibition with Rattus norvegicus [1] worked out at 38%. Moreover, in the experiment with Mus musculus [2], the inhibition in vivo at 25 mg/kg came to 94%.
Turning to `O=C1c2cc(CCO)ccc2OCc2ccsc21`, in the experiment with Mus musculus [3], the 50% effect level (ED50) was put at a dose of 19.7 mg/kg. In addition, testing at 20 mg/kg in the experiment with Rattus norvegicus [4] gave an inhibition in vivo of 62%.
On to `COC(=O)CCCc1ccc2c(c1)C(=O)c1sccc1CO2`, for which it took a dose of 10.8 mg/kg to reach the 50% effect level with Mus musculus [3] (ED50).
In the case of `COC(=O)COC(=O)Cc1ccc2c(c1)C(=O)c1sccc1CO2`, the ED50 with Mus musculus [3] is 1.5 mg/kg. The inhibition in vivo at 20 mg/kg in the experiment with Rattus norvegicus [5] was found to be 43%.
The matching figures for `CCOC(=O)CCCc1ccc2c(c1)C(=O)c1sccc1CO2`: 8.2 mg/kg and 40%.
Consider `CC(=O)OCCCCc1ccc2c(c1)C(=O)c1sccc1CO2`, for which the ED50 with Mus musculus [3] was 5.8 mg/kg. This molecule also displayed an inhibition in vivo at 20 mg/kg with Rattus norvegicus [4] of 38%.
The matching figures for `CC1(C)COC(Cc2ccc3c(c2)C(=O)c2sccc2CO3)=N1`: 7.2 mg/kg and 49%.
With `O=C(O)Cc1ccc2c(c1)C(=O)c1sccc1CO2`, the ED50 with Mus musculus [3] is 3.1 mg/kg; in the experiment with Rattus norvegicus [1], 3.4 mg/kg; in the experiment on Rattus norvegicus [6], 33.7 mg/kg.
For the molecule `O=C1c2cc(CCCCOC(=O)C(F)(F)F)ccc2OCc2ccsc21`, the ED50 in the experiment with Mus musculus [7] was 9.1 mg/kg; in the experiment on Rattus norvegicus [8] it was 16.5 mg/kg.
As for `CC(C)OC(=O)CCCc1ccc2c(c1)C(=O)c1sccc1CO2`, the ED50 in the experiment on Mus musculus [3] worked out at 8.5 mg/kg. In the experiment on Rattus norvegicus [5], this molecule came in with an inhibition in vivo at 20 mg/kg of 44%.
`CC(=O)OCCc1ccc2c(c1)C(=O)c1sccc1CO2`: the median effective dose (ED50) with Rattus norvegicus [1] was found to be 11.4 mg/kg; in the experiment on Rattus norvegicus [6] it was 175 mg/kg. For the same molecule, the inhibition in vivo at 25 mg/kg in the experiment with Mus musculus [9] is 52%.
`CCC(=O)OCCc1ccc2c(c1)C(=O)c1sccc1CO2` showed an inhibition in vivo at 20 mg/kg in the experiment on Rattus norvegicus [4] of 35%. For the same molecule, the inhibition in vivo at 25 mg/kg in the experiment with Mus musculus [9] was 22%.
As to `CC(C)(CO)NC(=O)Cc1ccc2c(c1)C(=O)c1sccc1CO2`, 20 mg/kg produced 21% inhibition in vivo with Rattus norvegicus [4]. Further, the inhibition in vivo at 25 mg/kg in the experiment on Mus musculus [9] is 19%.
As to `O=C1c2cc(CCCCO)ccc2OCc2ccsc21`, the ED50 with Mus musculus [3] turned out to be 7.4 mg/kg; with Rattus norvegicus [1], 8.6 mg/kg. This molecule returned an inhibition in vivo at 400 mg/kg in the experiment with Rattus norvegicus [10] of 40%.
For the molecule `CC(C)(C)OC(=O)CCCc1ccc2c(c1)C(=O)c1sccc1CO2`, in the experiment on Rattus norvegicus [5], 20 mg/kg produced 49% inhibition in vivo. The molecule further registered an inhibition in vivo at 25 mg/kg in the experiment with Mus musculus [9] of 93%.
For `COc1ccc2c(c1)c(CC(=O)O)c(C)n2C(=O)c1ccc(Cl)cc1` [INDOMETHACIN], the figures for the ED50 with Mus musculus [7], in the experiment on Rattus norvegicus [8] and with Rattus norvegicus [11] were 0.7 mg/kg, 4.4 mg/kg and 1.8 mg/kg, respectively.

As usually defined, the Inhibition is the relative decrease from the control value, in per cent. A lower Inhibition goes with a response near the control. What is called inhibition in vivo is the change of the read-out against control, counted positive when it falls. Low values mean a weak effect, high ones a strong effect. One may read the ED50 as the midpoint of the dose-response relation. High values mean weaker potency, low ones greater potency.
